Assay results taken from ChEMBL document CHEMBL1157909, “Targeting multiple chorismate-utilizing enzymes with a single inhibitor: validation of a three-stage design” (J Med Chem, 2010).
pKi: −log10 of the molar value. Calls of active or inactive are those of the source. No cut-off for these calls is given here.

Target: Anthranilate synthase component 1 (Salmonella typhimurium (strain LT2 / SGSC1412 / ATCC 700720), UniProt P00898)
Experiment: Inhibition of Salmonella Typhimurium anthranilate synthase trpE:trpD […] coexpressing stop codon in trpD gene for encoding aminotransferase activity by spectrophotometry for enzyme-substrate-inhibitor complex
Design: species or system Salmonella enterica subsp. enterica serovar Typhimurium
Settings: not given

Row | Compound | pKi
1 | NC(=O)C1(NC(=O)[C@H](CCCNC(=O)c2cccc(OCC(=O)O)c2)NC(=O)c2ncccc2C(=O)c2ccccc2)CCCCC1 | 2.97
2 | O=C(O)COc1cccc(C(=O)O)c1 | 3.26
3 | NC(=O)C1(NC(=O)[C@H](CCCNC(=O)c2cccc(OCC(=O)O)c2)NC(=O)c2ccc(Oc3ccccc3)cc2)CCS(=O)(=O)CC1 | 2.99

Target: T1, Anthranilate synthase component 1 (Salmonella typhimurium (strain LT2 / SGSC1412 / ATCC 700720), UniProt P00898)
T1 sequence (P00898 whole entry): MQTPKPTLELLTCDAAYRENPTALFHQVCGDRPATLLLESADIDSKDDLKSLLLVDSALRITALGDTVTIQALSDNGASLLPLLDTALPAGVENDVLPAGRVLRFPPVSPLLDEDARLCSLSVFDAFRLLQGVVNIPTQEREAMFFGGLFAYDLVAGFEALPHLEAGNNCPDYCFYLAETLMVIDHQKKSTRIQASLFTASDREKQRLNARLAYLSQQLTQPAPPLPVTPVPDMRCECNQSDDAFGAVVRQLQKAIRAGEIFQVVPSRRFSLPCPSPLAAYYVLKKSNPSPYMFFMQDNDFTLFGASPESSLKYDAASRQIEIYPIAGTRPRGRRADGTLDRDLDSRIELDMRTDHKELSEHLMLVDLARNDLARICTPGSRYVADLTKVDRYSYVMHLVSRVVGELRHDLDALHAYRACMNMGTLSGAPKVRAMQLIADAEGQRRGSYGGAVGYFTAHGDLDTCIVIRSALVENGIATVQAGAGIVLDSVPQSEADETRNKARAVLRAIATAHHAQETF
Experiment: Inhibition of Salmonella Typhimurium anthranilate synthase trpE:trpD […] coexpressing stop codon in trpD gene for encoding aminotransferase activity by spectrophotometry for enzyme-inhibitor complex
Design: species or system Salmonella enterica subsp. enterica serovar Typhimurium
Settings: not given

Row | Compound | pKi
4 | Cc1ccc(C(=O)N[C@@H](CCCNC(=O)c2cccc(OCC(=O)O)c2)C(=O)N[C@@H](Cc2cccc(Cl)c2)C(N)=O)c([N+](=O)[O-])c1O | 4.39
5 | Cc1ccc(C(=O)N[C@@H](CSCCCNC(=O)c2cccc(OCC(=O)O)c2)C(=O)N[C@@H](Cc2cccc(Cl)c2)C(N)=O)c([N+](=O)[O-])c1O | 4.02
6 | NC(=O)C1(NC(=O)[C@H](CCCNC(=O)c2cccc(OCC(=O)O)c2)NC(=O)c2ncccc2C(=O)c2ccccc2)CCCCC1 | 3.31
7 | O=C(O)COc1cccc(C(=O)O)c1 | 3.68
8 | Cc1ccc(C(=O)N[C@@H](CCCCN)C(=O)N[C@@H](Cc2cccc(Cl)c2)C(N)=O)c([N+](=O)[O-])c1O | 3.96
9 | NC(=O)C1(NC(=O)[C@H](CCCNC(=O)c2cccc(OCC(=O)O)c2)NC(=O)c2ccc(Oc3ccccc3)cc2)CCS(=O)(=O)CC1 | 3.24

Target: T2, Isochorismate synthase EntC (Escherichia coli K-12) (UniProt P0AEJ2)
T2 sequence (whole entry): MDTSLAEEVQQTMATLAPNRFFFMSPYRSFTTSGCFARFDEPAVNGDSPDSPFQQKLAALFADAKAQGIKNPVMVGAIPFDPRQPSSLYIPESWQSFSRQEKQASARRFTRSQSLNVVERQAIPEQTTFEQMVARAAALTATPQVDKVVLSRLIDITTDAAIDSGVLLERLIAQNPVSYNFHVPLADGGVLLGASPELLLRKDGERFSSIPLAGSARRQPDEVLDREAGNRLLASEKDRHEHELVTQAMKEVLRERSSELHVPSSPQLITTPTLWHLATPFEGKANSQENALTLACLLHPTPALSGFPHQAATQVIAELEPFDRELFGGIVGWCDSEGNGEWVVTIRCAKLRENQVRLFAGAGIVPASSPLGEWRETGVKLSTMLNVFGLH
Experiment: Noncompetitive inhibition of Escherichia coli K12 IS expressed in Escherichia coli BL21(DE3) by double reciprocal plot in presence of cofactor Mg2+
Settings: not given
Method in brief: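 IS (75 nM) in an EntB/LDH coupled assay, with NADH loss read at 340 nm, 25 °C. Buffer: 50 mM triethanolamine pH 7.8, 100 μM NADH. Chorismate was held saturating at 200 μM while Mg2+ was varied 5–500 μM. Inhibitor ranged 10 μM–8 mM; the inhibition pattern came from initial rates.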

Row | Compound | Activity
10 | Cc1ccc(C(=O)N[C@@H](CCCNC(=O)c2cccc(OCC(=O)O)c2)C(=O)N[C@@H](Cc2cccc(Cl)c2)C(N)=O)c([N+](=O)[O-])c1O | Active
11 | Cc1ccc(C(=O)N[C@@H](CSCCCNC(=O)c2cccc(OCC(=O)O)c2)C(=O)N[C@@H](Cc2cccc(Cl)c2)C(N)=O)c([N+](=O)[O-])c1O | Active
12 | NC(=O)C1(NC(=O)[C@H](CCCNC(=O)c2cccc(OCC(=O)O)c2)NC(=O)c2ncccc2C(=O)c2ccccc2)CCCCC1 | Active
13 | O=C(O)COc1cccc(C(=O)O)c1 | Active
14 | Cc1ccc(C(=O)N[C@@H](CCCCN)C(=O)N[C@@H](Cc2cccc(Cl)c2)C(N)=O)c([N+](=O)[O-])c1O | Active
15 | NC(=O)C1(NC(=O)[C@H](CCCNC(=O)c2cccc(OCC(=O)O)c2)NC(=O)c2ccc(Oc3ccccc3)cc2)CCS(=O)(=O)CC1 | Active

Target: T3, Anthranilate synthase component 1 (Salmonella typhimurium (strain LT2 / SGSC1412 / ATCC 700720)) (UniProt P00898)
T3 sequence (whole entry): T1 sequence (P00898 whole entry)
Experiment: Mixed-type inhibition of Salmonella Typhimurium anthranilate synthase trpE expressed in Escherichia coli BL21(DE3) using chorismate as substrate by double reciprocal plot
Settings: Salmonella enterica subsp. enterica serovar Typhimurium
Method in brief: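 S. typhimurium anthranilate synthase partial complex (TrpE2TrpG2), 2.2 nM, in a fluorescence assay read at 390 nm emission, 313 nm excitation, 25 °C. Buffer: 100 mM phosphate pH 7.0, 20 mM L-glutamine, 5 mM MgCl2 (saturating). Reactions were started with enzyme. Inhibitor ranged 10 μM–8 mM; chorismate ranged 0.5–5 KM. Ki versus chorismate came from initial rates.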

Row | Compound | Activity
16 | Cc1ccc(C(=O)N[C@@H](CSCCCNC(=O)c2cccc(OCC(=O)O)c2)C(=O)N[C@@H](Cc2cccc(Cl)c2)C(N)=O)c([N+](=O)[O-])c1O | Active
17 | NC(=O)C1(NC(=O)[C@H](CCCNC(=O)c2cccc(OCC(=O)O)c2)NC(=O)c2ncccc2C(=O)c2ccccc2)CCCCC1 | Active
18 | O=C(O)COc1cccc(C(=O)O)c1 | Active
19 | NC(=O)C1(NC(=O)[C@H](CCCNC(=O)c2cccc(OCC(=O)O)c2)NC(=O)c2ccc(Oc3ccccc3)cc2)CCS(=O)(=O)CC1 | Active

Target: T3, Anthranilate synthase component 1 (Salmonella typhimurium (strain LT2 / SGSC1412 / ATCC 700720))
Experiment: Competitive inhibition of Salmonella Typhimurium anthranilate synthase trpE expressed in Escherichia coli BL21(DE3) by double reciprocal plot in presence of cofactor Mg2+
Settings: Salmonella enterica subsp. enterica serovar Typhimurium

Row | Compound | Activity
20 | Cc1ccc(C(=O)N[C@@H](CCCNC(=O)c2cccc(OCC(=O)O)c2)C(=O)N[C@@H](Cc2cccc(Cl)c2)C(N)=O)c([N+](=O)[O-])c1O | Active
21 | Cc1ccc(C(=O)N[C@@H](CSCCCNC(=O)c2cccc(OCC(=O)O)c2)C(=O)N[C@@H](Cc2cccc(Cl)c2)C(N)=O)c([N+](=O)[O-])c1O | Active
22 | NC(=O)C1(NC(=O)[C@H](CCCNC(=O)c2cccc(OCC(=O)O)c2)NC(=O)c2ncccc2C(=O)c2ccccc2)CCCCC1 | Active
23 | O=C(O)COc1cccc(C(=O)O)c1 | Active
24 | NC(=O)C1(NC(=O)[C@H](CCCNC(=O)c2cccc(OCC(=O)O)c2)NC(=O)c2ccc(Oc3ccccc3)cc2)CCS(=O)(=O)CC1 | Active

Target: T4, Isochorismate synthase EntC (Escherichia coli K-12, UniProt P0AEJ2)
T4 sequence (P0AEJ2 whole entry): T2 sequence (whole entry)
Experiment: Inhibition of Escherichia coli K12 IS expressed in Escherichia coli BL21(DE3) by spectrophotometry
Settings: not given
Method in brief: (§1)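 Isochorismate synthase EntC (His-tagged, pET28a, BL21(DE3)) at 75 nM, coupled to excess EntB (2 μM) and 2 units LDH. Read-out was NADH oxidation at 340 nm, 25 °C. Buffer: 50 mM triethanolamine pH 7.8, 1 mM MgCl2 (saturating), 100 μM NADH. Inhibitor ranged 10 μM–8 mM; chorismate ranged 0.5–5 KM. Ki versus chorismate came from initial rates.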

Row | Compound | pKi
25 | Cc1ccc(C(=O)N[C@@H](CCCNC(=O)c2cccc(OCC(=O)O)c2)C(=O)N[C@@H](Cc2cccc(Cl)c2)C(N)=O)c([N+](=O)[O-])c1O | 3.44
26 | Cc1ccc(C(=O)N[C@@H](CSCCCNC(=O)c2cccc(OCC(=O)O)c2)C(=O)N[C@@H](Cc2cccc(Cl)c2)C(N)=O)c([N+](=O)[O-])c1O | 3.82
27 | NC(=O)C1(NC(=O)[C@H](CCCNC(=O)c2cccc(OCC(=O)O)c2)NC(=O)c2ncccc2C(=O)c2ccccc2)CCCCC1 | 3.37
28 | O=C(O)COc1cccc(C(=O)O)c1 | 2.89
29 | Cc1ccc(C(=O)N[C@@H](CCCCN)C(=O)N[C@@H](Cc2cccc(Cl)c2)C(N)=O)c([N+](=O)[O-])c1O | 3.10
30 | NC(=O)C1(NC(=O)[C@H](CCCNC(=O)c2cccc(OCC(=O)O)c2)NC(=O)c2ccc(Oc3ccccc3)cc2)CCS(=O)(=O)CC1 | 3.77

Target: Aminodeoxychorismate synthase component 1 PabB (Escherichia coli K-12) (UniProt P05041)
Sequence (P05041 whole entry, looked up): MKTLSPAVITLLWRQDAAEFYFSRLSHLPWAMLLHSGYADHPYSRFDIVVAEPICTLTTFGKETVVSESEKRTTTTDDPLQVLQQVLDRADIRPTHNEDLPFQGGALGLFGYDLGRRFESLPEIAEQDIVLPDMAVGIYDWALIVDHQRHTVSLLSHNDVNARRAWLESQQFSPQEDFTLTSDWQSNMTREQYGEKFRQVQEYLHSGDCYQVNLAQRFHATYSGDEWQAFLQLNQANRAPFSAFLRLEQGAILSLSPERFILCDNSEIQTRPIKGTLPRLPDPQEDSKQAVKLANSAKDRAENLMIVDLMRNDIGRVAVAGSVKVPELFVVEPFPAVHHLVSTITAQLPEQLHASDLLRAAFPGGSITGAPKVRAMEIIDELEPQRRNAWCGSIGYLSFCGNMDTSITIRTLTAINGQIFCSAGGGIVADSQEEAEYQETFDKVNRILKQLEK
Experiment: Noncompetitive inhibition of Escherichia coli K12 ADCS by double reciprocal plot in presence of cofactor Mg2+
Settings: not given

Row | Compound | Activity
31 | Cc1ccc(C(=O)N[C@@H](CCCCN)C(=O)N[C@@H](Cc2cccc(Cl)c2)C(N)=O)c([N+](=O)[O-])c1O | Active

Target: Aminodeoxychorismate synthase component 1 PabB (Escherichia coli K-12) (UniProt P05041)
Experiment: Competitive inhibition of Escherichia coli K12 ADCS by double reciprocal plot in presence of cofactor Mg2+
Settings: not given

Row | Compound | Activity
32 | Cc1ccc(C(=O)N[C@@H](CSCCCNC(=O)c2cccc(OCC(=O)O)c2)C(=O)N[C@@H](Cc2cccc(Cl)c2)C(N)=O)c([N+](=O)[O-])c1O | Active
33 | NC(=O)C1(NC(=O)[C@H](CCCNC(=O)c2cccc(OCC(=O)O)c2)NC(=O)c2ncccc2C(=O)c2ccccc2)CCCCC1 | Active
34 | O=C(O)COc1cccc(C(=O)O)c1 | Active
35 | NC(=O)C1(NC(=O)[C@H](CCCNC(=O)c2cccc(OCC(=O)O)c2)NC(=O)c2ccc(Oc3ccccc3)cc2)CCS(=O)(=O)CC1 | Active

Target: T2, Isochorismate synthase EntC (Escherichia coli K-12)
Experiment: Competitive inhibition of Escherichia coli K12 IS expressed in Escherichia coli BL21(DE3) using chorismate as substrate by double reciprocal plot
Settings: not given
Method in brief: as §1

Row | Compound | Activity
36 | Cc1ccc(C(=O)N[C@@H](CCCNC(=O)c2cccc(OCC(=O)O)c2)C(=O)N[C@@H](Cc2cccc(Cl)c2)C(N)=O)c([N+](=O)[O-])c1O | Active
37 | Cc1ccc(C(=O)N[C@@H](CSCCCNC(=O)c2cccc(OCC(=O)O)c2)C(=O)N[C@@H](Cc2cccc(Cl)c2)C(N)=O)c([N+](=O)[O-])c1O | Active
38 | NC(=O)C1(NC(=O)[C@H](CCCNC(=O)c2cccc(OCC(=O)O)c2)NC(=O)c2ncccc2C(=O)c2ccccc2)CCCCC1 | Active
39 | O=C(O)COc1cccc(C(=O)O)c1 | Active
40 | Cc1ccc(C(=O)N[C@@H](CCCCN)C(=O)N[C@@H](Cc2cccc(Cl)c2)C(N)=O)c([N+](=O)[O-])c1O | Active
41 | NC(=O)C1(NC(=O)[C@H](CCCNC(=O)c2cccc(OCC(=O)O)c2)NC(=O)c2ccc(Oc3ccccc3)cc2)CCS(=O)(=O)CC1 | Active

Target: Aminodeoxychorismate synthase component 1 PabB (Escherichia coli K-12) (UniProt P05041)
Experiment: Noncompetitive inhibition of Escherichia coli K12 ADCS using chorismate as substrate by double reciprocal plot
Settings: not given

Row | Compound | Activity
42 | Cc1ccc(C(=O)N[C@@H](CCCCN)C(=O)N[C@@H](Cc2cccc(Cl)c2)C(N)=O)c([N+](=O)[O-])c1O | Active

Target: Aminodeoxychorismate synthase component 1 PabB (Escherichia coli K-12) (UniProt P05041)
Experiment: Competitive inhibition of Escherichia coli K12 ADCS using chorismate as substrate by double reciprocal plot
Settings: not given

Row | Compound | Activity
43 | Cc1ccc(C(=O)N[C@@H](CCCNC(=O)c2cccc(OCC(=O)O)c2)C(=O)N[C@@H](Cc2cccc(Cl)c2)C(N)=O)c([N+](=O)[O-])c1O | Active
44 | Cc1ccc(C(=O)N[C@@H](CSCCCNC(=O)c2cccc(OCC(=O)O)c2)C(=O)N[C@@H](Cc2cccc(Cl)c2)C(N)=O)c([N+](=O)[O-])c1O | Active
45 | NC(=O)C1(NC(=O)[C@H](CCCNC(=O)c2cccc(OCC(=O)O)c2)NC(=O)c2ncccc2C(=O)c2ccccc2)CCCCC1 | Active
46 | O=C(O)COc1cccc(C(=O)O)c1 | Active
47 | NC(=O)C1(NC(=O)[C@H](CCCNC(=O)c2cccc(OCC(=O)O)c2)NC(=O)c2ccc(Oc3ccccc3)cc2)CCS(=O)(=O)CC1 | Active
